Converted amounts (≈) assume the structure as drawn.
What was measured:
[1] = system: Staphylococcus epidermidis; experiment: Antibacterial activity against 10^4 CFU methicillin-resistant Staphylococcus epidermidis 09-2 after 18 hrs by CLSI agar dilution method; type: functional; settings: 09-2, 18 h
[2] = system: Klebsiella pneumoniae; experiment: Antibacterial activity against 10^4 CFU Klebsiella pneumoniae 09-23 after 18 hrs by CLSI agar dilution method; type: functional; settings: 09-23, 18 h
[3] = Cytotoxicity against MDCK cells after 48 hrs by CPE assay; type: cell-based, Canis lupus familiaris; settings: dog
Summary of the method: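 MDCK cells kept in Minimum Essential Medium with Earle's salt plus 10% fetal bovine serum at 37 °C, 5% CO₂. […] Medium then replaced by assay medium with or without compound. After 48 h exposure, viability read by CPE assay. CC₅₀ calculated by Reed–Muench analysis.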

[4] = system: Klebsiella pneumoniae; experiment: Antibacterial activity against 10^4 CFU Klebsiella pneumoniae 09-22 after 18 hrs by CLSI agar dilution method; type: functional; settings: 09-22, 18 h
[5] = system: Enterococcus faecalis; experiment: Antibacterial activity against 10^4 CFU Enterococcus faecalis 08-12 after 18 hrs by CLSI agar dilution method; type: functional; settings: 08-12, 18 h
[6] = system: Escherichia coli; experiment: Antibacterial activity against 10^4 CFU Escherichia coli 08-21 after 18 hrs by CLSI agar dilution method; type: functional; settings: 08-21, 18 h
[7] = system: Streptococcus pneumoniae; experiment: Antibacterial activity against 10^4 CFU Streptococcus pneumoniae 08-4 after 18 hrs by CLSI agar dilution method; type: functional; settings: 08-4, 18 h
[8] = system: Enterococcus faecium; experiment: Antibacterial activity against 10^4 CFU Enterococcus faecium 06-7 after 18 hrs by CLSI agar dilution method; type: functional; settings: 06-7, 18 h
[9] = system: Pseudomonas aeruginosa; experiment: Antibacterial activity against 10^4 CFU Pseudomonas aeruginosa 09-32 after 18 hrs by CLSI agar dilution method; type: functional; settings: 09-32, 18 h
[10] = system: Staphylococcus aureus; experiment: Antibacterial activity against 10^4 CFU Staphylococcus aureus ATCC 25923 after 18 hrs by CLSI agar dilution method; type: functional; settings: ATCC 25923, 18 h
[11] = system: Staphylococcus epidermidis; experiment: Antibacterial activity against 10^4 CFU methicillin-sensitive Staphylococcus epidermidis 09-6 after 18 hrs by CLSI agar dilution method; type: functional; settings: 09-6, 18 h
[12] = system: Staphylococcus aureus; experiment: Antibacterial activity against 10^4 CFU methicillin-resistant Staphylococcus aureus 08-1 after 18 hrs by CLSI agar dilution method; type: functional; settings: 08-1, 18 h
[13] = system: Enterococcus faecium; experiment: Antibacterial activity against 10^4 CFU Enterococcus faecium 08-2 after 18 hrs by CLSI agar dilution method; type: functional; settings: 08-2, 18 h
[14] = system: Escherichia coli; experiment: Antibacterial activity against 10^4 CFU Escherichia coli ATCC 25922 after 18 hrs by CLSI agar dilution method; type: functional; settings: ATCC 25922, 18 h
[15] = system: Pseudomonas aeruginosa; experiment: Antibacterial activity against 10^4 CFU Pseudomonas aeruginosa ATCC 27853 after 18 hrs by CLSI agar dilution method; type: functional; settings: ATCC 27853, 18 h
[16] = system: Enterococcus faecalis; experiment: Antibacterial activity against 10^4 CFU Enterococcus faecalis 08-10 after 18 hrs by CLSI agar dilution method; type: functional; settings: 08-10, 18 h
[17] = system: Staphylococcus aureus; experiment: Antibacterial activity against 10^4 CFU methicillin-sensitive Staphylococcus aureus 08-1 after 18 hrs by CLSI agar dilution method; type: functional; settings: 08-1, 18 h

SMILES: CCO/N=C1\CN(c2c(F)cc3c(=O)c(C(=O)O)cn(C4CC4)c3c2OC)CCC1(C)N (configuration not stated)
- MIC [1]: 0.25 µg/mL (≈ 0.56 µM)
- MIC [2]: > 128 µg/mL
- CC50 at 48 h [3]: 280 µM
- MIC [4]: 1 µg/mL (≈ 2.24 µM)
- MIC [5]: 128 µg/mL (≈ 287 µM)
- MIC [6]: > 128 µg/mL
- MIC [7]: 0.25 µg/mL (≈ 0.56 µM)
- MIC [8]: 128 µg/mL (≈ 287 µM)
- MIC [9]: 0.5 µg/mL (≈ 1.12 µM)
- MIC [10]: 0.25 µg/mL (≈ 0.56 µM)
- MIC [11]: 0.25 µg/mL (≈ 0.56 µM)
- MIC [12]: 0.25 µg/mL (≈ 0.56 µM)
- MIC [13]: 64 µg/mL (≈ 143 µM)
- MIC [14]: 128 µg/mL (≈ 287 µM)
- MIC [15]: 4 µg/mL (≈ 8.96 µM)
- MIC [16]: 1 µg/mL (≈ 2.24 µM)
- MIC [17]: 0.25 µg/mL (≈ 0.56 µM)

SMILES: CCO/N=C1\CN(c2c(F)cc3c(=O)c(C(=O)O)cn(C4CC4)c3c2OC(F)F)CCC1(C)N (configuration not stated)
- MIC [1]: 0.25 µg/mL (≈ 0.518 µM)
- MIC [2]: 8 µg/mL (≈ 16.6 µM)
- CC50 at 48 h [3]: 518 µM
- MIC [4]: 16 µg/mL (≈ 33.2 µM)
- MIC [5]: 32 µg/mL (≈ 66.3 µM)
- MIC [6]: 128 µg/mL (≈ 265 µM)
- MIC [7]: 0.25 µg/mL (≈ 0.518 µM)
- MIC [8]: 128 µg/mL (≈ 265 µM)
- MIC [9]: 16 µg/mL (≈ 33.2 µM)
- MIC [10]: 0.125 µg/mL (≈ 0.259 µM)
- MIC [11]: 0.25 µg/mL (≈ 0.518 µM)
- MIC [12]: 0.25 µg/mL (≈ 0.518 µM)
- MIC [13]: 128 µg/mL (≈ 265 µM)
- MIC [14]: 16 µg/mL (≈ 33.2 µM)
- MIC [15]: 4 µg/mL (≈ 8.29 µM)
- MIC [16]: 8 µg/mL (≈ 16.6 µM)
- MIC [17]: 0.25 µg/mL (≈ 0.518 µM)

SMILES: CCO/N=C1\CN(c2nc3c(cc2F)c(=O)c(C(=O)O)cn3C2CC2)CCC1(C)N (configuration not stated)
- MIC [1]: 0.25 µg/mL (≈ 0.599 µM)
- MIC [2]: > 128 µg/mL
- CC50 at 48 h [3]: 300 µM
- MIC [4]: > 128 µg/mL
- MIC [5]: > 128 µg/mL
- MIC [6]: > 128 µg/mL
- MIC [7]: 0.25 µg/mL (≈ 0.599 µM)
- MIC [8]: > 128 µg/mL
- MIC [9]: 2 µg/mL (≈ 4.79 µM)
- MIC [10]: 0.125 µg/mL (≈ 0.299 µM)
- MIC [11]: 0.25 µg/mL (≈ 0.599 µM)
- MIC [12]: 0.25 µg/mL (≈ 0.599 µM)
- MIC [13]: > 128 µg/mL
- MIC [14]: 128 µg/mL (≈ 307 µM)
- MIC [15]: 8 µg/mL (≈ 19.2 µM)
- MIC [16]: > 128 µg/mL
- MIC [17]: 0.25 µg/mL (≈ 0.599 µM)

SMILES: CCO/N=C1\CN(c2c(F)cc3c(=O)c(C(=O)O)cn(CC)c3c2F)CCC1(C)N (configuration not stated)
- MIC [1]: 0.25 µg/mL (≈ 0.592 µM)
- MIC [2]: > 128 µg/mL
- CC50 at 48 h [3]: 592 µM
- MIC [4]: > 128 µg/mL
- MIC [5]: > 128 µg/mL
- MIC [6]: > 128 µg/mL
- MIC [7]: 0.25 µg/mL (≈ 0.592 µM)
- MIC [8]: > 128 µg/mL
- MIC [9]: 64 µg/mL (≈ 152 µM)
- MIC [10]: 0.25 µg/mL (≈ 0.592 µM)
- MIC [11]: 0.25 µg/mL (≈ 0.592 µM)
- MIC [12]: 0.25 µg/mL (≈ 0.592 µM)
- MIC [13]: > 128 µg/mL
- MIC [14]: > 128 µg/mL
- MIC [15]: 4 µg/mL (≈ 9.47 µM)
- MIC [16]: 4 µg/mL (≈ 9.47 µM)
- MIC [17]: 0.25 µg/mL (≈ 0.592 µM)

SMILES: CCO/N=C1\CN(c2nc3c(cc2F)c(=O)c(C(=O)O)cn3-c2ccc(F)cc2F)CCC1(C)N (configuration not stated)
- MIC [1]: 0.25 µg/mL (≈ 0.511 µM)
- MIC [2]: 32 µg/mL (≈ 65.4 µM)
- CC50 at 48 h [3]: 128 µM
- MIC [4]: 32 µg/mL (≈ 65.4 µM)
- MIC [5]: 32 µg/mL (≈ 65.4 µM)
- MIC [6]: 32 µg/mL (≈ 65.4 µM)
- MIC [7]: 0.25 µg/mL (≈ 0.511 µM)
- MIC [8]: > 128 µg/mL
- MIC [9]: 0.5 µg/mL (≈ 1.02 µM)
- MIC [10]: 0.25 µg/mL (≈ 0.511 µM)
- MIC [11]: 0.25 µg/mL (≈ 0.511 µM)
- MIC [12]: 2 µg/mL (≈ 4.09 µM)
- MIC [13]: 64 µg/mL (≈ 131 µM)
- MIC [14]: 16 µg/mL (≈ 32.7 µM)
- MIC [15]: 4 µg/mL (≈ 8.17 µM)
- MIC [16]: 8 µg/mL (≈ 16.3 µM)
- MIC [17]: 0.25 µg/mL (≈ 0.511 µM)

SMILES: COc1c(N2C[C@@H]3CCCN[C@@H]3C2)c(F)cc2c(=O)c(C(=O)O)cn(C3CC3)c12 [MOXIFLOXACIN]
- CC50 at 48 h [3]: 161 µM

SMILES: CO/N=C1\CN(c2c(F)cc3c(=O)c(C(=O)O)cn4c3c2OC[C@@H]4C)CCC1(C)N (some centres not stated)
- MIC [1]: 0.25 µg/mL (≈ 0.597 µM)
- MIC [2]: > 128 µg/mL
- CC50 at 48 h [3]: 1510 µM
- MIC [4]: 2 µg/mL (≈ 4.78 µM)
- MIC [5]: > 128 µg/mL
- MIC [6]: > 128 µg/mL
- MIC [7]: 0.25 µg/mL (≈ 0.597 µM)
- MIC [8]: > 128 µg/mL
- MIC [9]: 128 µg/mL (≈ 306 µM)
- MIC [10]: 0.25 µg/mL (≈ 0.597 µM)
- MIC [11]: 0.25 µg/mL (≈ 0.597 µM)
- MIC [12]: 0.25 µg/mL (≈ 0.597 µM)
- MIC [13]: > 128 µg/mL
- MIC [14]: 128 µg/mL (≈ 306 µM)
- MIC [15]: 8 µg/mL (≈ 19.1 µM)
- MIC [16]: 16 µg/mL (≈ 38.2 µM)
- MIC [17]: 0.25 µg/mL (≈ 0.597 µM)

SMILES: C[C@H]1COc2c(N3CCN(C)CC3)c(F)cc3c(=O)c(C(=O)O)cn1c23.C[C@H]1COc2c(N3CCN(C)CC3)c(F)cc3c(=O)c(C(=O)O)cn1c23.O [LEVOFLOXACIN]
- MIC [1]: 0.25 µg/mL
- MIC [2]: 16 µg/mL
- MIC [4]: 16 µg/mL
- MIC [5]: 8 µg/mL
- MIC [6]: 16 µg/mL
- MIC [8]: 16 µg/mL
- MIC [9]: 16 µg/mL
- MIC [10]: 0.25 µg/mL
- MIC [11]: 4 µg/mL
- MIC [12]: 0.125 µg/mL
- MIC [13]: 4 µg/mL
- MIC [14]: 2 µg/mL
- MIC [16]: 8 µg/mL
- MIC [17]: 0.125 µg/mL

Reference: ChEMBL document CHEMBL1781961, “Synthesis and in vitro antibacterial activity of 7-(3-alkoxyimino-4-amino-4-methylpiperidin-1-yl) fluoroquinolone derivatives” (Eur J Med Chem, 2011)
